Screening results: PubChem, several laboratories
Compounds with a hit are over-represented: about 8.4% of the library has one in this group of screens.
Ecoli WT expand: growth inhibitors of wild-type E. coli, primary screen, strain BW25113, expanded library, OD600 | OD600 absorbance | growth inhibition, % at 100 µM | actives 0.15% (n = 98,000) | AID 710, 2007;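 active = growth inhibition above about 50% at one test dose, limit read from the data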;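 also: growth measured after 20 h incubation at 37 °C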
PostGolgi yeast: phenotypic screen on post-Golgi transport, primary screen; post-Golgi transport phenotypic cell assay; actives 0.9% (n = 98,000); AID 739, 2007; inhibition, % at 10 µM;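 also: yeast cells grown in 1536-well plates; yeast grown about 18 h at 30C before absorbance read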
tolC growth inh: growth inhibitors of E. coli tolC mutant, primary screen, strain BW25113 ΔtolC::kan, 384-well. growth inhibition, % at 10 µM (by protocol). AID 573, 2007. OD615. actives 2.2% (n = 65,000);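 active = growth inhibition at or above a cutoff equal to the mean over every tested compound plus 3 SD, cut at about 60% in these data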;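 also: growth measured after 20 h incubation at 37 °C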
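Doses: one dose of 10 µM final / Material: E. coli BW25113 ΔtolC::kan, tolC deletion mutant strain / Buffer or medium: LB with kanamycin 50 µg/mL / Evaluation: percent growth inhibition / Detection: optical density read at 615 nm / Incubation: 37 °C, 20 h exposure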
Cav3 T inh: Cav3.2 calcium influx blockers – cell-based, Fluo-4 calcium fluorescence, FDSS, MLSMR library, primary screen. actives 4% (n = 100,000). Cav3.2-expressing cells; active compounds read low. B-score at 10 µM. Voltage-dependent T-type calcium channel subunit alpha-1H (Homo sapiens), O95180. AID 449739, 2010;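 active = single-dose well whose peak fluorescence ratio is a statistical outlier from its plate by either plate-standardised score or position-corrected B-score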
PostGolgi ctrl: growth inhibition of yeast control strain, primary screen, counter-screen for post-Golgi transport modulator project. AID 738, 2007. efflux-deficient yeast background strain, growth absorbance A615, 16 h. inhibition, % at 10 µM. actives 5% (n = 98,000)
* marks the source's active call; other numbers are inactive results; · = no result given. Rule as the data show it, unless noted: active = inhibition above about 30%; inactive = the rest.

SMILES | Ecoli WT expand | PostGolgi yeast | tolC growth inh | Cav3 T inh | PostGolgi ctrl
Clc1ccc(C(c2nnnn2C2CCCCC2)N(Cc2cccnc2)Cc2ccco2)cc1 (configuration not stated) | · | · | 69* | -3.9* | ·
COc1cccc(-n2nnc3c(=O)n(CC(=O)N4CCC(Cc5ccccc5)CC4)cnc32)c1 | -5 | 5 | 17 | 0.62 | 26
O=C(N/N=C/c1c[nH]c2ccccc12)c1cc(-c2ccc(-c3ccccc3)cc2)n[nH]1 | -14 | -16 | · | 0.38 | 5
CCn1ncc(/C=N\NC(=O)c2ccc3c(c2)c(C)c(C)n3Cc2ccccc2)c1C | -9 | 23 | · | -5.7* | 17
COc1ccc(N(C(=O)c2ccco2)S(=O)(=O)c2ccccc2)cc1 | 1 | 6 | · | 0.15 | 1
CN(Cc1ccccc1)C(=O)CSc1nc2ccccc2c(=O)n1Cc1ccco1 | -30 | 7 | 67* | -3.9 | 56*
O=C(Cn1c(=O)c2c(ncn2C2CCCC2)n(Cc2ccccc2)c1=O)N1CCc2ccccc21 | -18 | 2 | 17 | -4.4* | 11
Cc1cc(C)cc(NC(=O)c2snc3c(=O)[nH]cnc23)c1 | -3 | -6 | · | 1.3 | 7
O=S(=O)(NCc1ccccc1)c1ccc(Cl)c(S(=O)(=O)NCc2ccccc2)c1 | 2 | 6 | · | -3.4 | 9
Clc1ccc(OCc2nnc(SCc3nnc(-c4ccccc4)o3)o2)c(Cl)c1 | -11 | 5 | 60 | -6.1* | 41*
CCOC(=O)c1nn(-c2ccccc2F)c(C)c1C(C)=O | 9 | 10 | · | 0.34 | 8
CCN1CC2=C(OC(N)=C(C#N)C2c2cccs2)/C(=C\c2cccs2)C1 (configuration not stated) | -3 | 1 | · | -3.5* | 8
O=C1CN(C(=O)c2ccc(Br)o2)C(c2ccc(F)cc2)c2cc(Cl)ccc2N1 (configuration not stated) | -18 | 0 | 26 | -6.8* | 31*
CC(C)Oc1ccc(C2CNC(=O)C2)cc1 (configuration not stated) | 3 | -5 | 1 | 0.078 | 33*
O=C(NC1CCCCC1)C(c1cccs1)N(Cc1cccs1)C(=O)c1cccs1 (configuration not stated) | · | · | · | -5.3* | ·
C=CCn1c(-c2cccnc2Cl)nc2cc(Cl)c(Cl)cc21 | -2 | -3 | · | -2.1 | 36*
Cc1ccc(Sc2c(C=O)c3ccccc3n2C)cc1 | 1 | 7 | · | -0.028 | 45*
CCc1nc(SCCO)c2oc3ccccc3c2n1 | -4 | 19 | 6 | -0.64 | 5
Cc1ccc(-c2nc(C(=O)NC3CCCCCC3)no2)cc1 | · | · | 57 | -3.1 | ·
CCn1c(CNC(=O)COc2ccc(C(C)C)cc2)nnc1SCC(=O)Nc1ccccc1 | 5 | 26 | · | -4* | 1
CCc1ccc(NC(=O)c2ccc(C3SCC(=O)N3CCc3ccccc3)cc2)cc1 (configuration not stated) | -10 | -1 | · | · | 20
O=C(Cn1nc(Cc2cccnc2)c2ccccc2c1=O)N1CCN(c2ccccn2)CC1 | 4 | -13 | -19 | -3.3* | 21
O=C(CCCOc1ccc(Cl)cc1Cl)N1CCN(c2ccccn2)CC1 | -11 | -8 | 73* | -4.1 | 52*
CCCC(=O)N(CCN(C(=O)CCC)c1ccccc1)c1ccccc1 | · | · | · | -4.1* | ·
O=C(O)CCC(=O)Nc1ccc(C(=O)OC2CCCCC2)cc1 | -4 | 4 | 16 | 0.25 | -3
SMILES | Ecoli WT expand | PostGolgi yeast | tolC growth inh | Cav3 T inh | PostGolgi ctrl
Cc1cc(C)c(S(C)(=O)=O)c(Sc2ccc(Cl)cc2)n1 | -5 | 16 | · | -0.13 | 31*
CC(C)(C)NC(NC(=O)Cc1ccccc1)C(Cl)(Cl)Cl (configuration not stated) | 4 | -2 | · | -1.2 | 12
Cc1cccc(OCC(=O)NNc2c3ccccc3nc3ccccc23)c1 | 0 | 0 | · | -2.6 | 1
CC(=O)c1sc(NC(=O)CN2C(=O)CCC2=O)nc1C | · | · | -6 | · | ·
CS(=O)(=O)N1CCC(C(=O)Nc2cccc(C(F)(F)F)c2)CC1 | -1 | -6 | 8 | 0.42 | -3
O=C(CSc1nnc(COc2ccccc2)n1-c1ccccc1)c1cccs1 | -24 | -2 | 32 | -6.9* | 41*
CN(C)CCSc1nnc2sc3ccccc3n12 | 7 | -1 | -9 | 0.24 | 5
O=C(c1ccco1)N1CCN(C(=O)c2ccc(COc3ccc(Cl)cc3Cl)o2)CC1 | · | · | · | -5.8* | ·
CCN(CC)C(=O)CSc1nc2c(sc(=S)n2CC)c(=O)n1-c1ccccc1 | -6 | 1 | · | 0.16 | 8
COc1ccc(N(C(=O)c2ccco2)S(=O)(=O)c2cc(Cl)c(Cl)cc2Cl)cc1 | -5 | -1 | · | -4.3 | 31*
COc1ccc(-c2oc(/N=C/N3CCOCC3)c(C#N)c2-c2ccc(OC)cc2)cc1 | -3 | 10 | 20 | -3.9 | 9
N#Cc1nc(COc2ccccc2F)oc1N1CCCCCC1 | 3 | -8 | 53 | -5.9* | 25
Cc1ccc(C(=O)/C=C/c2c[nH]c3ccccc23)cc1 | 0 | 5 | · | -1.1 | 13
O=C(CN1C(=O)NC2(CCCc3ccccc32)C1=O)N1CCc2ccccc2C1 (configuration not stated) | 1 | -3 | 3 | -1.4 | 2
O=S(Cc1cc(Oc2ccccc2)nc(-c2ccccc2)n1)c1ccccc1 (configuration not stated) | -19 | 4 | · | -6.6* | 35*
CCOc1ccc(C2=Nn3c(nnc3-c3ccccc3OC)SC2)cc1 | 5 | 5 | 6 | -5.3* | 18
O=C1N/C(=N/NC(=O)c2cccc3ccccc23)S/C1=C\c1ccccc1OCc1ccccc1 | -25 | -3 | · | -5.2* | 13
CCOC(=O)[C@@H]1[C@H]2COc3cc(OC)ccc3[C@@H]2N2C(=O)N(c3ccc(Cl)cc3)C(=O)[C@]12C | · | · | · | -0.023 | ·
N#CCC(=O)NCC1(c2ccccc2)CCCC1 | 10 | -7 | -11 | -0.048 | 17
CCOc1ccc(N2CCn3c2nc2c3c(=O)n(CCc3ccccc3)c(=O)n2C)cc1 | · | · | -19 | · | ·
C=CCNC(=S)NNC(=O)C(CCCC)CC(C)(C)O (configuration not stated) | · | · | · | 0.52 | ·
CC1(C)Cc2c(sc3c2c(=N)n(Cc2ccco2)c(=O)n3CC(=O)Nc2ccccc2)CO1 | -8 | -8 | · | -1.2 | 5
Cc1cccc(Cn2c(N(C)Cc3ccccc3)nc3c2c(=O)[nH]c(=O)n3C)c1 | 1 | -5 | 33 | -3.3 | 47*
